Reference: ChEMBL document CHEMBL1155278, “3,4-Diaryl-isoxazoles and -imidazoles as potent dual inhibitors of p38alpha mitogen activated protein kinase and casein kinase 1delta” (J Med Chem, 2009)

Tests used:
[1] = biological target: MAP kinase-interacting serine/threonine-protein kinase 1 (Homo sapiens) (UniProt Q9BUB5); assay: Inhibition of MNK1 assessed as residual activity at 10 uM by Cherenkov counting relative to control in presence of 50 uM ATP
[2] = biological target: MAP kinase-activated protein kinase 3 (Homo sapiens) (UniProt Q16644); assay: Inhibition of MAPKAPK3 assessed as residual activity at 10 uM by Cherenkov counting relative to control
MAP kinase-activated protein kinase 3 (Homo sapiens), sequence (Q16644 whole entry, looked up): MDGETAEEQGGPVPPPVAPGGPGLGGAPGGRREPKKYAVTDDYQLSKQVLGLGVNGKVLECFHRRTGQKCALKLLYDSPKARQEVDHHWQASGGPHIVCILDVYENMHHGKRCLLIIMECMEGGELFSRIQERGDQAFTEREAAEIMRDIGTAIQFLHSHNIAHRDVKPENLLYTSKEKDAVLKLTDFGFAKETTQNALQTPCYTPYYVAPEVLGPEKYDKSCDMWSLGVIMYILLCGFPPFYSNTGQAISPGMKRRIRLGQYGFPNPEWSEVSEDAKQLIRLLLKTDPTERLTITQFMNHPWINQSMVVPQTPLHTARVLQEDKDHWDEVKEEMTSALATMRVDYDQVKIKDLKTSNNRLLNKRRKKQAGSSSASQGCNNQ

[3] = biological target: Insulin receptor-related protein (Homo sapiens) (UniProt P14616); assay: Inhibition of IRR assessed as residual activity at 10 uM by Cherenkov counting relative to control in presence of 5 uM ATP
Insulin receptor-related protein (Homo sapiens), sequence (P14616 27-742 limits assumed): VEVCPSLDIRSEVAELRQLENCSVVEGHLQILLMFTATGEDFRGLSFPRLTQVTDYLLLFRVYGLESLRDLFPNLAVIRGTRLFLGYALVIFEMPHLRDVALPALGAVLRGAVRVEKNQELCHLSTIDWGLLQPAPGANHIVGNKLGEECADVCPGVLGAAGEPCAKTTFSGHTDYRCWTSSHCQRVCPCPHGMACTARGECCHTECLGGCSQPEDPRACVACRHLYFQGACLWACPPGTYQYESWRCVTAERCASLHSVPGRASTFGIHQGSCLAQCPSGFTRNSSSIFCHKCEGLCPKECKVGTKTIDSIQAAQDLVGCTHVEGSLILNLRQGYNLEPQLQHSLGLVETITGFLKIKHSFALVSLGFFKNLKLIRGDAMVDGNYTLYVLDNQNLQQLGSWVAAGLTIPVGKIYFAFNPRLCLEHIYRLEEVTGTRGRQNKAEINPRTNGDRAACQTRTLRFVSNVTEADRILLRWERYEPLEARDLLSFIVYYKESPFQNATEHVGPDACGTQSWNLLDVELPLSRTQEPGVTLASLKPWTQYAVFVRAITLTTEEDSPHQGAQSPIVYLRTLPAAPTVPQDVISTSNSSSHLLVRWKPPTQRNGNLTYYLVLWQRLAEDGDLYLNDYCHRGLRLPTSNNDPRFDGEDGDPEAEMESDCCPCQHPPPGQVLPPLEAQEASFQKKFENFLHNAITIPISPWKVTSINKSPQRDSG
Insulin receptor-related protein (Homo sapiens), sequence (P14616 747-1297 limits assumed): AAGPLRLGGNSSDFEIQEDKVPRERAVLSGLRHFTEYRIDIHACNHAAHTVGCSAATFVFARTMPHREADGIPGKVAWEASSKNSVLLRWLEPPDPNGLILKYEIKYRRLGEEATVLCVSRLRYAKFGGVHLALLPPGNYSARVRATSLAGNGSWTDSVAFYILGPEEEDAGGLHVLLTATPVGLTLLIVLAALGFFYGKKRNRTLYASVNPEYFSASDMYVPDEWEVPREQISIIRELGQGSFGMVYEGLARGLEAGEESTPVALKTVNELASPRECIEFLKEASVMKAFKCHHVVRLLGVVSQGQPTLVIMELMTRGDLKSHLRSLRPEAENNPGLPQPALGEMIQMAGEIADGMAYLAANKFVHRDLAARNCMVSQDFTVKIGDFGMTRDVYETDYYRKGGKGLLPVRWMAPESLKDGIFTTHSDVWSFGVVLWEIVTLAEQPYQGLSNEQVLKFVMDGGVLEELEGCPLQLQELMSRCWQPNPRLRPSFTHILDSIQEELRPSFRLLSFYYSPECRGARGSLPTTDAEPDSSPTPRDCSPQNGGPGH

[4] = biological target: T1, Eukaryotic elongation factor 2 kinase (Homo sapiens) (UniProt O00418); assay: Inhibition of EF2K assessed as residual activity at 10 uM by Cherenkov counting relative to control in presence of 5 uM ATP
T1 sequence (whole entry): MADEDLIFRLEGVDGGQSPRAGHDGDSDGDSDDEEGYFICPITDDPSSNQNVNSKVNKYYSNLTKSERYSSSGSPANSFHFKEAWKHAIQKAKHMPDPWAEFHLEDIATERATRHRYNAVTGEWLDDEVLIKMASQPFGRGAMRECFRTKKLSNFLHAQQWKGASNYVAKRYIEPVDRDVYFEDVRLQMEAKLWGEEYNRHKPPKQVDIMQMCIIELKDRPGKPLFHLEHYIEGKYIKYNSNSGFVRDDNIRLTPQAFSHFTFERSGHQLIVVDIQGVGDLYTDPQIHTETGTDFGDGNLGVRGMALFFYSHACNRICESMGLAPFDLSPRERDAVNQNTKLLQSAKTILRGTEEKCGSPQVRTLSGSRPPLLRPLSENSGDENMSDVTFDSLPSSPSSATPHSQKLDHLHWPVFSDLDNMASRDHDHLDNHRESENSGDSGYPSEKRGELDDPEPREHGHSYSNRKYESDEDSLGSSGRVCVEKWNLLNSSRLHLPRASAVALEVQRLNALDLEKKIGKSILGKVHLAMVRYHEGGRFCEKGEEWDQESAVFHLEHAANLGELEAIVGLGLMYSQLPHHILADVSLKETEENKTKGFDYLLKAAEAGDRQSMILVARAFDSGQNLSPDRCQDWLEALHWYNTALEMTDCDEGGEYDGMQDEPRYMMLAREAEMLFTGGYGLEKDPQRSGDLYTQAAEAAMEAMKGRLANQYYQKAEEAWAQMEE
Procedure, shortened: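 Single-point profiling at 10 µM in a panel of 78 protein kinases. Kinase activity is expressed as a percentage relative to control assays without compound.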

[5] = biological target: Mitogen-activated protein kinase 11 (Homo sapiens) (UniProt Q15759); assay: Inhibition of p38beta at 0.1 uM by Cherenkov counting
Mitogen-activated protein kinase 11 (Homo sapiens), sequence (Q15759 whole entry): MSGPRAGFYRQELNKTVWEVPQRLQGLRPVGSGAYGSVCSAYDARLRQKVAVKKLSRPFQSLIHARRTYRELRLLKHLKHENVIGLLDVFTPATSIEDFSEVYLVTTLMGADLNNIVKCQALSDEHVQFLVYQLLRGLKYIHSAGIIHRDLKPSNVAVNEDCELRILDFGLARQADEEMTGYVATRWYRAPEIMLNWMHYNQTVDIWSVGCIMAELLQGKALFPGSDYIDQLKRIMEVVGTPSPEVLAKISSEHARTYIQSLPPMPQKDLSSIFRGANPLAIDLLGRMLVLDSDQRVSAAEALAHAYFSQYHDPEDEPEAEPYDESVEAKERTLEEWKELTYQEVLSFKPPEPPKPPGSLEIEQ
Procedure, shortened: (§1)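 Single-concentration screen at 0.1 μM in a 76-kinase panel. ATP for each kinase was set near its Km for ATP. Residual activity is given as a percentage of control assays without compound, mean of n = 3 ± SD.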

[6] = biological target: Ribosomal protein S6 kinase beta-1 (Homo sapiens) (UniProt P23443); assay: Inhibition of S6K1 assessed as residual activity at 0.1 uM by Cherenkov counting relative to control in presence of 20 uM ATP; procedure, shortened: as §1
Ribosomal protein S6 kinase beta-1 (Homo sapiens), sequence (P23443 whole entry, looked up): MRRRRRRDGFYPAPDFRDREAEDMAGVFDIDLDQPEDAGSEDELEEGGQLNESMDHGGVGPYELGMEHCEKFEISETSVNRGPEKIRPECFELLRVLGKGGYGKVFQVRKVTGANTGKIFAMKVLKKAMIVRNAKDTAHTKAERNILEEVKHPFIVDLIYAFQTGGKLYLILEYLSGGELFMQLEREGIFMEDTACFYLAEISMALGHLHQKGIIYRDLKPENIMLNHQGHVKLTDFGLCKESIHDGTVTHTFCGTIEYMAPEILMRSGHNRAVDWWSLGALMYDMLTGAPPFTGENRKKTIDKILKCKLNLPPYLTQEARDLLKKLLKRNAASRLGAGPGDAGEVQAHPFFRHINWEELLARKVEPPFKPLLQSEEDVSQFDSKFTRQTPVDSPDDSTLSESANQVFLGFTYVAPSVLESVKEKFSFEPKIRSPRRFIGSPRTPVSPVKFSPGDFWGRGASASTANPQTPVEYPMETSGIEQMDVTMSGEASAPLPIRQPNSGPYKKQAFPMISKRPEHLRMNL

[7] = biological target: Ephrin type-B receptor 3 (Homo sapiens) (UniProt P54753); assay: Inhibition of EPHB3 assessed as residual activity at 0.1 uM by Cherenkov counting relative to control
Ephrin type-B receptor 3 (Homo sapiens), sequence (P54753 whole entry): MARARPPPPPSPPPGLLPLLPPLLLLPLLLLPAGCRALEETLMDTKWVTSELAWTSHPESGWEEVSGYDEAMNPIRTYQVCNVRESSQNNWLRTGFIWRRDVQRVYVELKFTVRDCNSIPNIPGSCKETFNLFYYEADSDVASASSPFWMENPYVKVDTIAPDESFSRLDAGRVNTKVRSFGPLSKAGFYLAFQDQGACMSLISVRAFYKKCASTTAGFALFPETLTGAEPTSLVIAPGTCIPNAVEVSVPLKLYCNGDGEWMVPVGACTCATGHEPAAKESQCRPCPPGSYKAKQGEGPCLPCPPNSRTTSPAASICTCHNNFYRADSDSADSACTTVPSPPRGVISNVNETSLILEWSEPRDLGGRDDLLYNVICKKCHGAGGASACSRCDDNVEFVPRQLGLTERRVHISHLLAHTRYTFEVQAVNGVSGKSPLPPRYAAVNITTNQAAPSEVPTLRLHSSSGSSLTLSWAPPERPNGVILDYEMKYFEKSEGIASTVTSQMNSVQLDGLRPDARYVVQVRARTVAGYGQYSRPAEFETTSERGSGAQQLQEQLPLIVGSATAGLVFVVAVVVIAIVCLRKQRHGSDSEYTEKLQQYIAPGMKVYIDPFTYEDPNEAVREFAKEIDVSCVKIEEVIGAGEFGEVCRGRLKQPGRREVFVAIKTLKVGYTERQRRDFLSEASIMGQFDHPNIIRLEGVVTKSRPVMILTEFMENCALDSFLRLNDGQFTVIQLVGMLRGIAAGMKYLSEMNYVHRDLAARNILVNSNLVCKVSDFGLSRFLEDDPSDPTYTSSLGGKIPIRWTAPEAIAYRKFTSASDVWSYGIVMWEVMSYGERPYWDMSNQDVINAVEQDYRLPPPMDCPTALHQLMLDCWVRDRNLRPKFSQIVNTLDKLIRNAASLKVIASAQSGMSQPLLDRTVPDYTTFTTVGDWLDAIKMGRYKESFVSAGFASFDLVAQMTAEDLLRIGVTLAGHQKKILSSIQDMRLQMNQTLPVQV
Procedure, shortened: (§2)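 Single-concentration screen at 0.1 µM across a panel of 76 protein kinases. Each kinase was run at an ATP concentration approximating its ATP Km. Results are % mean residual activity versus control assays without compound (n = 3 ± SD).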

[8] = biological target: Mitogen-activated protein kinase 9 (Homo sapiens) (UniProt P45984); assay: Inhibition of JNK2 at 0.1 uM by Cherenkov counting in presence of 20 uM ATP
Mitogen-activated protein kinase 9 (Homo sapiens), sequence (P45984 whole entry, looked up): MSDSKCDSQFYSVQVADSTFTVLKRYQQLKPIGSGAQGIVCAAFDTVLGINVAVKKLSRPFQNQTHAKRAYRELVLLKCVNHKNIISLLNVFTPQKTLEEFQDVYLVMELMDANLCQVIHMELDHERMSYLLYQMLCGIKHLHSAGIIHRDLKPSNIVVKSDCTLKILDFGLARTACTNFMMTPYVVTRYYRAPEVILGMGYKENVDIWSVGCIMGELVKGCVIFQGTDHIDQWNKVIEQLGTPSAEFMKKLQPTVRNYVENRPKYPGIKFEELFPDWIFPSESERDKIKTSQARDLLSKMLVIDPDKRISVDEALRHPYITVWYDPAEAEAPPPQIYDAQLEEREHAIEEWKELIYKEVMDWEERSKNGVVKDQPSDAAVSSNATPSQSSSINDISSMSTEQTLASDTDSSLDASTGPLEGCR
Procedure, shortened: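 Single-concentration selectivity screen at 0.1 μM against a panel of 76 protein kinases. Each kinase was run at an ATP level approximating its Km for ATP. Output is mean residual activity as % of the control assay without compound, n = 3 ± SD.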

[9] = biological target: T2, Serine/threonine-protein kinase TBK1 (Homo sapiens) (UniProt Q9UHD2); assay: Inhibition of TBK1 assessed as residual activity at 0.1 uM by Cherenkov counting relative to control in presence of 50 uM ATP; procedure, shortened: as §1
T2 sequence (whole entry): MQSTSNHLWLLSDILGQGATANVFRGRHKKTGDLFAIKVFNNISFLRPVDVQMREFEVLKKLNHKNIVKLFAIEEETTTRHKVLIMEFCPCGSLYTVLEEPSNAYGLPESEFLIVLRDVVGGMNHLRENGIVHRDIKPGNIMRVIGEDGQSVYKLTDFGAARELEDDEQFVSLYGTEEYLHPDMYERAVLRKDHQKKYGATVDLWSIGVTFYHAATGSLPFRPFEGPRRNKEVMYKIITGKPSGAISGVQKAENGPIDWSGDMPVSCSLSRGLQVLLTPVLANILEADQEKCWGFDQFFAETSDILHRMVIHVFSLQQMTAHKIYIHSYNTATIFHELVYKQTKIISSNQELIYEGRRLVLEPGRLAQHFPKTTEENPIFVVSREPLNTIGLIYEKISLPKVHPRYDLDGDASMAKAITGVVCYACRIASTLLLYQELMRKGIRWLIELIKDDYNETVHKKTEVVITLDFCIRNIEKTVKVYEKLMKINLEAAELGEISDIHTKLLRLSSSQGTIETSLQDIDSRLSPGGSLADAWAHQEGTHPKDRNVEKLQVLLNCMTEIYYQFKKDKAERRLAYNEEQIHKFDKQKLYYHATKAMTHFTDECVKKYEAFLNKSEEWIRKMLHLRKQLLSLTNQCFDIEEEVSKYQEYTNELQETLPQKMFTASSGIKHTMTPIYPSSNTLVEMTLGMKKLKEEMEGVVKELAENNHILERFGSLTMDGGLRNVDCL

[10] = biological target: T3, Serine/threonine-protein kinase Chk1 (Homo sapiens) (UniProt O14757); assay: Inhibition of CHK1 assessed as residual activity at 0.1 uM by Cherenkov counting relative to control in presence of 20 uM ATP; procedure, shortened: as §2
T3 sequence (whole entry): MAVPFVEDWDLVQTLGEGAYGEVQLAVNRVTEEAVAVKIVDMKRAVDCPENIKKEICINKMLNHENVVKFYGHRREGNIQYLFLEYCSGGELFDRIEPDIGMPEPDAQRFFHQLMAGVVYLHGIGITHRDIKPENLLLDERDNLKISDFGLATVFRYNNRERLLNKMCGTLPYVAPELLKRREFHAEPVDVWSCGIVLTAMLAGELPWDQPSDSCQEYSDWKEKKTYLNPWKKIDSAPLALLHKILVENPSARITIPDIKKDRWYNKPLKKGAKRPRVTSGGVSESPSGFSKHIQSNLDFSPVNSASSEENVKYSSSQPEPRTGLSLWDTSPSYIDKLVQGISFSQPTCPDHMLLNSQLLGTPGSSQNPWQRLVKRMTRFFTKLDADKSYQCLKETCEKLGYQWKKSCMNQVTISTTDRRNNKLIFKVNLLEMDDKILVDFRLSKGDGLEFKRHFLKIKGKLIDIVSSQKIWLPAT

MAP kinase-interacting serine/threonine-protein kinase 1 (Homo sapiens), sequence (Q9BUB5 whole entry, looked up): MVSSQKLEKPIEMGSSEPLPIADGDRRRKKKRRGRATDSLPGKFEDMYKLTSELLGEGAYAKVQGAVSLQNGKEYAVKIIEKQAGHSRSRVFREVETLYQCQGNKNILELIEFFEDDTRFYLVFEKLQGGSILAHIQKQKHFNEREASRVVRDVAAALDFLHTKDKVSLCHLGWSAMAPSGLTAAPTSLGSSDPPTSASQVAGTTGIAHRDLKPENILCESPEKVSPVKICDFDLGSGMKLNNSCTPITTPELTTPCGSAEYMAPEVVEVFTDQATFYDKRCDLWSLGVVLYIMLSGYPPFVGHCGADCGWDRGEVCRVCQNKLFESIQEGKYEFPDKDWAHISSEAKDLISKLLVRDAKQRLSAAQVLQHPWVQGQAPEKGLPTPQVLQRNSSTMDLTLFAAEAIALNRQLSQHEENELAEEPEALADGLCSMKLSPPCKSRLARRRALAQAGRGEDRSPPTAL

Activity [1] [%]	Activity [2] [%]	Activity [3] [%]	Activity [4] [%]	inhibition [5] [%]	Activity [6] [%]	Activity [7] [%]	inhibition [8] [%]	Activity [9] [%]	Activity [10] [%]	Compound
89	113	94	107							CC(C)c1noc(-c2ccc(F)cc2)c1-c1ccncc1
96	104	93	107							CC(C)c1onc(-c2ccc(F)cc2)c1-c1ccncc1
				54	74	95	88	106	88	COc1ccc(/C=C/C(=O)Nc2cc(-c3[nH]c([S+](C)[O-])nc3-c3ccc(F)cc3)ccn2)c(OC)c1 (stereo not given)
				83	67	94	69	103	80	COc1ccc(/C=C/C(=O)Nc2cc(-c3[nH]c(SC)nc3-c3ccc(F)cc3)ccn2)c(OC)c1
